Assays:
[1] = melting temperature; fluorescence melt of hairpins on a sequencing array, two-state fit, raised by 9.35 °C to match UV melts; conditions: sodium 0.088 M
Outline: (§1)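 Cy3 fluorescence of library hairpins on a sequenced MiSeq flow cell, with annealed Cy3 and quencher oligos, was imaged in 50 mM Na-HEPES pH 8.0, 25 mM NaCl in 2.5 °C steps up to 60 °C. Signals were normalised to pre-quench Cy3 and to control variants. Melting temperature and folding enthalpy came from bootstrapped two-state fits, inverse-variance combined over four replicates. Fitted temperatures were raised by 9.35 °C to match UV melts.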

[2] = folding enthalpy; higher = less favourable; fluorescence melt of hairpins on a sequencing array, two-state fit; conditions: sodium 0.088 M
Outline: as §1

Sequence | Tm [1] [°C] | folding enthalpy [2] [kcal/mol]
GCTTACGAAAGTACCAGC ((((((....)))..))) | 27.9 | -13.2
GCTTACGAAAGTATAGC ((((((....))).))) | 44.6 | -23.4
GCTTACGAAAGTATGAGC ((((((....)))..))) | 34.7 | -20.5
GCTTACGGAAACGCAAGC ((((.((....)).)))) | 46 | -44.1
GCTTAGCGAAAGCAACGC ((.(.((....)).).)) | 30.5 | -7.36
GCTTAGCGAAAGCCACGC ((.(.((....)).).)) | 22.5 | -8.56
GCTTAGCGAAAGCCATGC ((.(.((....)).).)) | 29.6 | -11.2
GCTTAGCGAAAGCCTAGC (((..((....))..))) | 37.8 | -15.6
GCTTAGCGAAAGCGACGC ((.(.((....)).).)) | 53.2 | -18.2
GCTTAGCGAAAGCTCGGC ((..(((....)))..)) | 36.7 | -17.7
GCTTAGGGAAACCTAGGC ((.((((....)))).)) | 44.4 | -34.1
GCTTAGGGAAACTTAAGC (((((.(....).))))) | 37.9 | -30
GCTTATGCGAAAGCAAGC (((..(((....)))))) | 42.4 | -16.6
GCTTCAACGAAAGTTAGC (((..(((....)))))) | 30.9 | -18.7
GCTTCACGAAAGTGGAGC (((.(((....))).))) | 58.3 | -43.7
GCTTCAGGAAACTGAGGC ((.((((....)))).)) | 47.7 | -37.3
GCTTCAGGAAACTGGAGC (((.(((....))).))) | 49.9 | -38.5
GCTTCCGAAAGGAGCAGC ((((((....)))..))) | 41.7 | -15.2
GCTTCCGCGAAAGCGAGC (((..(((....)))))) | 35.5 | -11
GCTTCCGGAAACGGGAGC (((.(((....))).))) | 59.5 | -40.1
GCTTCGAAAGAAGC (((((....))))) | 66.8 | -26.6
GCTTCGCGAAAGCAACGC ((.(.((....)).).)) | 29.2 | -10
GCTTCGCGAAAGCGCCGC ((..(((....)))..)) | 44.7 | -12.2

Sequence | Tm [1] [°C] | folding enthalpy [2] [kcal/mol]
GCTTCGCGAAAGCGCGGC ((..(((....)))..)) | 39.6 | -18.8
GCTTCGCGAAAGCGGCGC ((..(((....)))..)) | 51.9 | -15.6
GCTTCGCGAAAGCTCAGC (((..((....))..))) | 44.5 | -13.4
GCTTCGGAAACGAAGC ((((((....)))))) | 67.8 | -36.3
GCTTCGGGAAACTGAGGC ((.((.(....).)).)) | 36.5 | -28.8
GCTTCTACGAAAGTAAGC (((..(((....)))))) | 33.1 | -14
GCTTCTCGAAAGAGAGC (((.(((....)))))) | 49.4 | -22
GCTTCTGGAAACAGGAGC (((.(((....))).))) | 50.5 | -37.5
GCTTGACCGAAAGGTAGC (((..(((....)))))) | 38.7 | -21.4
GCTTGACGAAAGTCTAGC (((.(((....))).))) | 55.2 | -35.2
GCTTGAGGAAACTTGAGC (((..((....))..))) | 33.8 | -16.7
GCTTGCGAAAGCAATAGC ((((((....)))..))) | 47.1 | -15.3
GCTTGGCGAAAGCAGAGC (((..((....))..))) | 54 | -18.2
GCTTGGCGAAAGCCAGGC ((.((((....)))).)) | 66.4 | -23.5
GCTTGGCGAAAGCCCAGC (((.(((....))).))) | 51.2 | -36.6
GCTTGGCGAAAGCCGGGC ((..(((....)))..)) | 59.2 | -20.6
GCTTGGCGAAAGCCTAGC (((.(((....))).))) | 57.6 | -41.9
GCTTGGCGAAAGCGAAGC ((((.((....)).)))) | 60.4 | -18.6
GCTTGGCGAAAGCGACGC ((.(.((....)).).)) | 45.5 | -13.2
GCTTGGCGAAAGCGAGGC ((.(.((....)).).)) | 43.3 | -15.3
GCTTGGCGAAAGCGATGC ((.(.((....)).).)) | 45 | -14.3
GCTTGGCGAAAGCGGAGC (((..((....))..))) | 48.6 | -16.8
GCTTGGCGAAAGCTAGGC ((.(.((....)).).)) | 44.6 | -17

Sequence | Tm [1] [°C] | folding enthalpy [2] [kcal/mol]
GCTTGGCGAAAGCTCAGC (((..((....))..))) | 41.1 | -15.2
GCTTGGGGAAACCCAAAC (.(((((....))))).) | 39.3 | -14.5
GCTTGTGAAAACAAGC ((((((....)))))) | 63.5 | -34.3
GCTTGTGGAAACACAAGC (((((((....))))))) | 63.9 | -39.9
GCTTGTGGAAACGTAAGC ((((..(....)..)))) | 36.6 | -17.7
GCTTGTTCGAAAGAAAGC (((..(((....)))))) | 26.5 | -16.2
GCTTTAGAAATAAAGC ((((((....)))))) | 45.1 | -31.4
GCTTTAGGAAACCAAAGC (((((.(....).))))) | 35.4 | -28.3
GCTTTCCGAAAGGAAGC (((.(((....)))))) | 52.3 | -21.1
GCTTTCGAAAGAAAAGC ((((((....))).))) | 46.6 | -31.3
GCTTTCGAAAGAACTAGC ((((((....)))..))) | 25.4 | -12.3
GCTTTCGAAAGAATAGC ((((((....))).))) | 38.2 | -23.9
GCTTTCGGAAACGAAAGC (((((((....))))))) | 68 | -43.1
GCTTTCGGAAACGAGAGC (((.(((....))).))) | 49.1 | -47
GCTTTGACGAAAGTCAGC (((..(((....)))))) | 33.2 | -12
GCTTTGCCGAAAGGCAGC (((..(((....)))))) | 35.8 | -8.46
GCTTTGCGAAAGCAAGC (((.(((....)))))) | 53.2 | -15.2
GCTTTGCGAAAGCAATGC ((.((((....)))).)) | 60.9 | -27.5
GCTTTGCGAAAGCAGAGC (((.(((....))).))) | 56.5 | -43.8
GCTTTGCGAAAGCATCGC ((..(((....)))..)) | 48.7 | -13.7
GCTTTGCGAAAGCATTGC ((..(((....)))..)) | 40.9 | -19.3
GCTTTGGAAACAAAGC ((((((....)))))) | 57.4 | -38.1
GCTTTGGCGAAAGCCAGC (((..(((....)))))) | 38.2 | -10.1

Sequence | Tm [1] [°C] | folding enthalpy [2] [kcal/mol]
GCTTTGGGAAACCAAGGC ((.((((....)))).)) | 47.8 | -29.7
GCTTTTACGAAAGTAAGC (((..(((....)))))) | 33.2 | -14.7
GCTTTTCGAAAGAACAGC (((.(((....))).))) | 42.8 | -31.8
GGAAAACGAAAGTTCTCC (((.(((....))).))) | 35.7 | -24.8
GGAAAACGAAAGTTTCC (((.(((....)))))) | 44.1 | -21.7
GGAAAAGCGAAAGCTTCC (((..(((....)))))) | 40.5 | -15.1
GGAAAAGGAAACTTTTCC (((((((....))))))) | 52.7 | -39.6
GGAAACGAAAGTTGTTCC ((((((....)))..))) | 24.9 | -9.91
GGAAACGAAAGTTTTCC ((((((....))).))) | 46.2 | -20.4
GGAAACGGAAACATTTCC (((((.(....).))))) | 31.3 | -28.4
GGAAACGGAAACGTTTTC (.(((((....))))).) | 46.8 | -28.3
GGAAACTCGAAAGAGTCC (((..(((....)))))) | 33.8 | -14.3
GGAAAGAAATTTCC (((((....))))) | 29.5 | -18.9
GGAAAGCGAAAGCTATCC (((.(((....))).))) | 47.2 | -25.2
GGAAAGGGAAACCTTTTC (.(((((....))))).) | 37.6 | -24.3
GGAAATCGAAAGATATCC (((.(((....))).))) | 37.8 | -26.2
GGAAATCGAAAGATCTCC (((.(((....))).))) | 34.9 | -26.1
GGAAATCGAAAGATTCC (((.(((....)))))) | 40.4 | -20.9
GGAAATTCGAAAGAATCC (((..(((....)))))) | 26 | -9.79
GGAACAGAAATGTTCC ((((((....)))))) | 54.9 | -39
GGAACAGGAAACTGCTCC (((.(((....))).))) | 40.8 | -31.1
GGAACCGAAAGGTAGTCC ((((((....)))..))) | 29.8 | -12

— the array DNA melting data of Ke et al. (doi:10.1101/2024.01.08.574731)
